# Results taken from ChEMBL document CHEMBL4689842, “EUbOPEN Chemogenomics Library wave 1” (2021).
# Tested on: U2OS
# Assay: Multiplex assay against U2OS
# Assay type: toxicity, cell-based
# Conditions: human
# Outline: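 Values for tubulin, mitochondrial-mass and membrane-permeability phenotypes are per cents of cells with healthy nuclei. These cells were identified by CellPathfinder machine-learning gating of live cells that had been stained at seeding with Hoechst33342, BioTracker Green Microtubule Cytoskeleton Dye, MitoTracker Red and Annexin V Alexa Fluor 680 and imaged on a CQ1 microscope at 37°C and 5% CO2 after compound addition. The gating first set Hoechst high-intensity objects apart from normal cells, then split normal cells into healthy, pyknosed or fragmented nuclei, and pyknosed cells into mitotic or apoptotic.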
# [1] = 12 h, 1 µM, compound concentration 1 uM, replicate 1
# [2] = 12 h, 1 µM, compound concentration 1 uM, replicate 2
# [3] = 12 h, 10 µM, compound concentration 10 uM, replicate 1
# [4] = 12 h, 10 µM, compound concentration 10 uM, replicate 2
# [5] = 24 h, 1 µM, compound concentration 1 uM, replicate 1
# [6] = 24 h, 1 µM, compound concentration 1 uM, replicate 2
# [7] = 24 h, 10 µM, compound concentration 10 uM, replicate 1
# [8] = 24 h, 10 µM, compound concentration 10 uM, replicate 2
# [9] = 48 h, 1 µM, compound concentration 1 uM, replicate 1
# [10] = 48 h, 1 µM, compound concentration 1 uM, replicate 2
# [11] = 48 h, 10 µM, compound concentration 10 uM, replicate 1
# [12] = 48 h, 10 µM, compound concentration 10 uM, replicate 2
smiles,measurement,setting,value
CN1CCN(CCOc2cc(OC3CCOCC3)c3c(Nc4c(Cl)ccc5c4OCO5)ncnc3c2)CC1 [SARACATINIB],Population Apoptotic (%),[1],48%
same,Population Fragmented Nuclei (%),[1],15%
same,Population Healthy Nuclei (%),[1],69%
same,Population Hoechst High Intensity Objects (%),[1],5%
same,Population Membrane Permeable-Phenotype (%),[1],5%
same,Population Mitochondria Different-Phenotype (%),[1],20%
same,Population Mitotic Cells (%),[1],51%
same,Population Normal (%),[1],94%
same,Population Pyknosed Nuclei (%),[1],15%
same,Population Tubulin-Different-Phenotype (%),[1],15%
same,Total Cell Count,[1],138
same,Population Apoptotic (%),[2],70%
same,Population Fragmented Nuclei (%),[2],9%
same,Population Healthy Nuclei (%),[2],72%
same,Population Hoechst High Intensity Objects (%),[2],10%
same,Population Membrane Permeable-Phenotype (%),[2],0%
same,Population Mitochondria Different-Phenotype (%),[2],23%
same,Population Mitotic Cells (%),[2],30%
same,Population Normal (%),[2],90%
same,Population Pyknosed Nuclei (%),[2],18%
same,Population Tubulin-Different-Phenotype (%),[2],10%
same,Population Apoptotic (%),[3],63%
same,Population Fragmented Nuclei (%),[3],15%
same,Population Healthy Nuclei (%),[3],57%
same,Population Hoechst High Intensity Objects (%),[3],8%
same,Population Membrane Permeable-Phenotype (%),[3],29%
same,Population Mitochondria Different-Phenotype (%),[3],89%
same,Population Mitotic Cells (%),[3],36%
same,Population Normal (%),[3],91%
same,Population Pyknosed Nuclei (%),[3],26%
same,Population Tubulin-Different-Phenotype (%),[3],100%
same,Total Cell Count,[3],184
same,Population Apoptotic (%),[4],75%
same,Population Fragmented Nuclei (%),[4],9%
same,Population Healthy Nuclei (%),[4],71%
same,Population Hoechst High Intensity Objects (%),[4],7%
same,Population Membrane Permeable-Phenotype (%),[4],21%
same,Population Mitochondria Different-Phenotype (%),[4],100%
same,Population Mitotic Cells (%),[4],25%
same,Population Normal (%),[4],92%
same,Population Pyknosed Nuclei (%),[4],18%
same,Total Cell Count,[4],60
same,Population Apoptotic (%),[5],44%
same,Population Healthy Nuclei (%),[5],71%
same,Population Hoechst High Intensity Objects (%),[5],4%
same,Population Membrane Permeable-Phenotype (%),[5],4%
same,Population Mitochondria Different-Phenotype (%),[5],17%
same,Population Mitotic Cells (%),[5],55%
same,Population Normal (%),[5],95%
same,Population Pyknosed Nuclei (%),[5],13%
same,Population Tubulin-Different-Phenotype (%),[5],11%
same,Total Cell Count,[5],139
same,Population Apoptotic (%),[6],50%
same,Population Fragmented Nuclei (%),[6],14%
same,Population Healthy Nuclei (%),[6],67%
same,Population Hoechst High Intensity Objects (%),[6],8%
same,Population Membrane Permeable-Phenotype (%),[6],6%
same,Population Mitochondria Different-Phenotype (%),[6],13%
same,Population Mitotic Cells (%),[6],50%
same,Population Normal (%),[6],91%
same,Population Pyknosed Nuclei (%),[6],18%
same,Population Tubulin-Different-Phenotype (%),[6],4%
same,Population Apoptotic (%),[7],76%
same,Population Fragmented Nuclei (%),[7],18%
same,Population Healthy Nuclei (%),[7],60%
same,Population Hoechst High Intensity Objects (%),[7],5%
same,Population Membrane Permeable-Phenotype (%),[7],35%
same,Population Mitochondria Different-Phenotype (%),[7],97%
same,Population Mitotic Cells (%),[7],23%
same,Population Normal (%),[7],94%
same,Population Pyknosed Nuclei (%),[7],20%
same,Population Tubulin-Different-Phenotype (%),[7],100%
same,Total Cell Count,[7],224
same,Population Apoptotic (%),[8],85%
same,Population Fragmented Nuclei (%),[8],11%
same,Population Healthy Nuclei (%),[8],54%
same,Population Hoechst High Intensity Objects (%),[8],8%
same,Population Membrane Permeable-Phenotype (%),[8],21%
same,Population Mitochondria Different-Phenotype (%),[8],96%
same,Population Mitotic Cells (%),[8],14%
same,Population Normal (%),[8],91%
same,Population Pyknosed Nuclei (%),[8],34%
same,Population Tubulin-Different-Phenotype (%),[8],93%
same,Total Cell Count,[8],70
same,Population Apoptotic (%),[9],56%
same,Population Fragmented Nuclei (%),[9],13%
same,Population Healthy Nuclei (%),[9],67%
same,Population Hoechst High Intensity Objects (%),[9],5%
same,Population Membrane Permeable-Phenotype (%),[9],5%
same,Population Mitochondria Different-Phenotype (%),[9],12%
same,Population Mitotic Cells (%),[9],44%
same,Population Normal (%),[9],94%
same,Population Pyknosed Nuclei (%),[9],18%
same,Population Tubulin-Different-Phenotype (%),[9],7%
same,Population Apoptotic (%),[10],38%
same,Population Fragmented Nuclei (%),[10],10%
same,Population Healthy Nuclei (%),[10],73%
same,Population Hoechst High Intensity Objects (%),[10],6%
same,Population Membrane Permeable-Phenotype (%),[10],13%
same,Population Mitochondria Different-Phenotype (%),[10],16%
same,Population Mitotic Cells (%),[10],61%
same,Population Normal (%),[10],93%
same,Population Pyknosed Nuclei (%),[10],15%
same,Population Tubulin-Different-Phenotype (%),[10],14%
same,Population Apoptotic (%),[11],70%
same,Population Fragmented Nuclei (%),[11],24%
same,Population Healthy Nuclei (%),[11],36%
same,Population Hoechst High Intensity Objects (%),[11],7%
same,Population Membrane Permeable-Phenotype (%),[11],36%
same,Population Mitochondria Different-Phenotype (%),[11],88%
same,Population Mitotic Cells (%),[11],29%
same,Population Normal (%),[11],92%
same,Population Pyknosed Nuclei (%),[11],38%
same,Population Tubulin-Different-Phenotype (%),[11],96%
same,Total Cell Count,[11],278
same,Population Apoptotic (%),[12],73%
same,Population Fragmented Nuclei (%),[12],9%
same,Population Healthy Nuclei (%),[12],53%
same,Population Hoechst High Intensity Objects (%),[12],15%
same,Population Membrane Permeable-Phenotype (%),[12],48%
same,Population Mitochondria Different-Phenotype (%),[12],100%
same,Population Mitotic Cells (%),[12],26%
same,Population Normal (%),[12],84%
same,Population Pyknosed Nuclei (%),[12],37%
same,Population Tubulin-Different-Phenotype (%),[12],90%
same,Total Cell Count,[12],89
